Test results: ChEMBL document CHEMBL1130124, “Synthesis and opioid activity of [D-Pro10]dynorphin A-(1-11) analogues with N-terminal alkyl substitution” (J Med Chem, 1997)

Columns and labels:
Cavia porcellus [1] = species on record: Cavia porcellus; test: Opioid antagonist activity in guinea pig ileum assay; type: functional; details: read-out: pA2 (converted)
Procedure, shortened: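 Guinea pig ileum antagonism: tissue incubated 10 min with peptide (10 μM where stated), then given […]. Shift measured relative to the agonist IC50 obtained without test peptide.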

[2] = target: T1, Opioid receptors; mu/kappa/delta (Homo sapiens) (UniProt P41145+P41143+P35372); test: Ki ratio is measured as the Ki values of kappa/mu/delta receptors; 1/8.8/41; type: protein assay
T1 sequence (P35372 whole entry, looked up): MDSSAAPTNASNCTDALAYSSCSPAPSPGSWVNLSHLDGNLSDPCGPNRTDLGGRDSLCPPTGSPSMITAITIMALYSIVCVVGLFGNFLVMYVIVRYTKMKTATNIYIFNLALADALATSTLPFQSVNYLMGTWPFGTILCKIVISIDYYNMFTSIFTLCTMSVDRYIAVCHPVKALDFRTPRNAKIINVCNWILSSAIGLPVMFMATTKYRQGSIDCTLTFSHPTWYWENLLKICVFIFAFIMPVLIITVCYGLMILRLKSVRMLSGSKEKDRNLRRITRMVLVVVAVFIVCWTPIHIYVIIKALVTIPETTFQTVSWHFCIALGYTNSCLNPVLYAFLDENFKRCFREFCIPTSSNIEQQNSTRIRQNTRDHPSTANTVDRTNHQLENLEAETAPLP
T1 sequence (P41143 whole entry, looked up): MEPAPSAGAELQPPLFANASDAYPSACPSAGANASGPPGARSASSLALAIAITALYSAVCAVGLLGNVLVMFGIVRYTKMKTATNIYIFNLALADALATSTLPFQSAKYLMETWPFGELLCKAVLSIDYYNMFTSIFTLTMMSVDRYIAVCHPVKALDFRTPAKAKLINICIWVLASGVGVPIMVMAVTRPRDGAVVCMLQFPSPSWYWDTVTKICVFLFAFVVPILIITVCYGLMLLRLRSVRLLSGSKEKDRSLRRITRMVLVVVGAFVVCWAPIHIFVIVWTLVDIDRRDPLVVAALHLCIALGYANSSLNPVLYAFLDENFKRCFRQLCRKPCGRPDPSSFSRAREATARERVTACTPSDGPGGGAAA
T1 sequence (P41145 whole entry, looked up): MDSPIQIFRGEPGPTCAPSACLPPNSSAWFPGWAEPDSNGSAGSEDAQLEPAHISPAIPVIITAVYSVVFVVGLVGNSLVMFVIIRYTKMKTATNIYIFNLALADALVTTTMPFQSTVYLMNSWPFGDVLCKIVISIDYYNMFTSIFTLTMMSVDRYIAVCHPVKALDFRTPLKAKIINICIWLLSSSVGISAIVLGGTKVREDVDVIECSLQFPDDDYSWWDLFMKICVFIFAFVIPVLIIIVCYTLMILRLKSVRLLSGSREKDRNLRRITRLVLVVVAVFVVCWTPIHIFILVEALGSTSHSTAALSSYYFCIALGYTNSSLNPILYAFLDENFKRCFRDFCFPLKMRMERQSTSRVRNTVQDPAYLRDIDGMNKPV
Procedure, shortened: (§1)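 Rat forebrain membranes in 50 mM Tris pH 7.7, incubated 5 h at 4 °C. Final 10 μM bestatin, 30 μM captopril and 50 μM L-leucyl-L-leucine. Nonspecific binding defined with 10 μM levorphanol ([3H]DAMGO) or 10 μM unlabeled DPDPE ([3H]DPDPE). Competition curves fitted by nonlinear regression. IC50 converted to Ki by Cheng–Prusoff with KD 0.314 nM (DAMGO) and 7.63 nM (DPDPE). Ratios use the lowest Ki as denominator.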

[3] = target: T2, Kappa-type opioid receptor (Cavia porcellus, UniProt P41144); test: Binding affinity towards Opioid receptor kappa 1 using [3H]diprenorphine as radioligand in guinea pig cerebellar membrane in presence of 120 mM NaCl + 50 uM Gpp(NH)p; type: cell membranes, Cerebellum
T2 sequence (P41144 whole entry): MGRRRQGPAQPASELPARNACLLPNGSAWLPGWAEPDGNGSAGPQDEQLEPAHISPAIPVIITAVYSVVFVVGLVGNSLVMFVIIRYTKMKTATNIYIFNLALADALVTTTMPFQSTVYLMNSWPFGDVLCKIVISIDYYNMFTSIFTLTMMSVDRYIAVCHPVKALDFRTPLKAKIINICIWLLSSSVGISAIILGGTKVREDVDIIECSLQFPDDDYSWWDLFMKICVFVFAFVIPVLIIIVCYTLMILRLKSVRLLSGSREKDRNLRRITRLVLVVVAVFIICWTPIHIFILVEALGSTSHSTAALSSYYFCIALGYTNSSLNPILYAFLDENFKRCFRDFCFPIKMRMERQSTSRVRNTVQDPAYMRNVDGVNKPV
Procedure, shortened: (§2)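 Guinea pig cerebellar membranes prepared in 50 mM Tris pH 7.4. [3H]diprenorphine at 0.3 nM final, 60 min at 25 °C, with 10 μM bestatin, 1 mM Leu-Leu and 100 nM DAMGO. Run without or with 120 mM NaCl plus 50 μM Gpp(NH)p. Nonspecific binding with 1 μM Dyn A-(1–13)NH2. Filtration over polyethyleneimine-soaked filters; shift expressed as IC50(+)/IC50(–).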

[4] = target: Kappa-type opioid receptor (Homo sapiens) (UniProt P41145); test: Ki ratio is measured as the Ki values of kappa-1/kappa.2/kappa.3 receptors; 1/233/5.3
Kappa-type opioid receptor (Homo sapiens), sequence (P41145 whole entry): as the sequence (P41145 whole entry, looked up) above
Procedure, shortened: (§3)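 Hartley guinea pig whole-brain homogenate in 50 mM Tris-HCl pH 7.7 (6.67 mg wet tissue/mL; 5 mM EDTA for NalBzoH). Radioligands ~1 nM: [3H]U69,593 (κ1); [3H]bremazocine plus 100 nM DAMGO, DSLET and U69,593 (κ2); [3H]NalBzoH plus 100 nM U69,593 (κ3). Test peptide 10⁻⁵–10⁻¹¹ M, 1 h at 25 °C, with bacitracin/bestatin/thiorphan. Nonspecific binding: 1 μM U69,593, 10 μM bremazocine or NalBzoH. Filtration; Ki via Cheng–Prusoff.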

[5] = target: T2, Kappa-type opioid receptor; test: Affinity against Opioid receptor kappa 1 was determined by measuring the inhibition of [3H]U-69593 binding to guinea pig […]
[6] = IC50 ratio measured as the IC50(presence of 50 uM of Gpp(NH)p)/IC50 (absence of 50 uM of Gpp(NH)p).; procedure, shortened: as §2
[7] = target: Delta-type opioid receptor (Rattus norvegicus, UniProt P33533); test: Affinity against Opioid receptor delta 1 was determined by measuring the inhibition of [3H]DPDPE binding to rat forebrain membranes; type: cell membranes, Membrane
Delta-type opioid receptor, sequence (P33533 whole entry): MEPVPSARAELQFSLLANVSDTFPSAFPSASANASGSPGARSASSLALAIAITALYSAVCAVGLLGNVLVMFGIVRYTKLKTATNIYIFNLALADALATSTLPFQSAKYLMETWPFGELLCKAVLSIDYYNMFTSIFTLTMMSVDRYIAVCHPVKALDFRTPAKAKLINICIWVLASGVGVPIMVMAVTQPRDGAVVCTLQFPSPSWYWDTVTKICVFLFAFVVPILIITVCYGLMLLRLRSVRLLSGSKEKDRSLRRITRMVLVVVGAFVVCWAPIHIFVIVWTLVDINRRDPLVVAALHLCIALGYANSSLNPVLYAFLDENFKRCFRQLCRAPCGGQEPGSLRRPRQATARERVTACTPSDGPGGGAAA
Procedure, shortened: as §1, with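 “regression.” for “regression. IC50 converted to Ki by Cheng–Prusoff with KD 0.314 nM (DAMGO) and 7.63 nM (DPDPE).”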

Cavia porcellus [8] = species on record: Cavia porcellus; test: The opioid activity by guinea pig ileum assay; type: functional
Procedure, shortened: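 Guinea pig ileum twitch assay with cumulative peptide additions to the bath. IC50 values are means from three to six replicates using tissues from different animals.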

[9] = target: T2, Kappa-type opioid receptor; test: Affinity against Opioid receptor kappa 2 was determined by measuring the inhibition of [3H]bremazocine binding to guinea pig cerebellar membranes; set-up: species or system Cerebellum, Membrane
[10] = target: T2, Kappa-type opioid receptor; test: Binding affinity towards Opioid receptor kappa 1 using [3H]diprenorphine as radioligand in guinea pig cerebellar membrane in absence of 120 mM NaCl + 50 uM Gpp(NH)p; type: cell membranes, Cerebellum; procedure, shortened: as §2
[11] = target: T2, Kappa-type opioid receptor; test: Affinity against Opioid receptor kappa 3 was determined by measuring the inhibition of [3H]NalBzoH binding to […]
Mu-type opioid receptor = Mu-type opioid receptor (Rattus norvegicus, UniProt P33535); test: Affinity against Opioid receptor mu 1 was determined by measuring the inhibition of [3H]DAMGO binding to rat forebrain membranes; type: cell membranes, Membrane
Mu-type opioid receptor, sequence (P33535 whole entry): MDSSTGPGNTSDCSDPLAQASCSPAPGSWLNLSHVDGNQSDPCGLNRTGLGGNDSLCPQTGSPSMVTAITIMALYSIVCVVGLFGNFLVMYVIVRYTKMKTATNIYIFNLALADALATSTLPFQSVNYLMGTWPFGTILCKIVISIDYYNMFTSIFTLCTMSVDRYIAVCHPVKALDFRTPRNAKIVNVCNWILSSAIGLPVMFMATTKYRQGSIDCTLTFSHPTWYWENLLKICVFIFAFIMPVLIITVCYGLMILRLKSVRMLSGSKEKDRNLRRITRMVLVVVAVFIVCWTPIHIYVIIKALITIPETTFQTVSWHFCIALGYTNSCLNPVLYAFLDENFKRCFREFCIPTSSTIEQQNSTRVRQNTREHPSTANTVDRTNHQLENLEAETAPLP
Procedure, shortened: as §1, with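 “regression.” for “regression. IC50 converted to Ki by Cheng–Prusoff with KD 0.314 nM (DAMGO) and 7.63 nM (DPDPE).”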

[12] = target: T2, Kappa-type opioid receptor; test: Affinity against Opioid receptor kappa 1 was determined by measuring the inhibition of [3H]bremazocine binding to guinea pig cerebellar membranes
Procedure, shortened: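 Guinea pig cerebellar membranes with [3H]bremazocine in 20 mM HEPES pH 7.4, 3 h at 4 °C. 100 nM DAMGO and 100 nM bestatin present; nonspecific binding with 10 μM Dyn A-(1–13)NH2. Competition curves fitted by nonlinear regression. Selectivity ratios use the lowest Ki as denominator.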

[13] = target: Kappa-type opioid receptor (Homo sapiens) (UniProt P41145); test: Ki ratio is measured as the Ki values of kappa-1/kappa.2/kappa.3 receptors; 1/150/17; procedure, shortened: as §3
[14] = target: T1, Opioid receptors; mu/kappa/delta (Homo sapiens); test: Ki ratio is measured as the Ki values of kappa/mu/delta receptors; 1/21/880; type: protein assay; procedure, shortened: as §1
[15] = target: T1, Opioid receptors; mu/kappa/delta (Homo sapiens); test: Ki ratio is measured as the Ki values of kappa/mu/delta receptors; 1/480/27900; type: protein assay; procedure, shortened: as §1

Question: Which Kb (Cavia porcellus [1]) does the source give for CC[C@H](C)[C@H](NC(=O)[C@H](CCCN=C(N)N)NC(=O)[C@H](CCCN=C(N)N)NC(=O)[C@H](CC(C)C)NC(=O)[C@H](Cc1ccccc1)NC(=O)CNC(=O)CNC(=O)[C@@H](N)Cc1ccc(O)cc1)C(=O)N[C@@H](CCCN=C(N)N)C(=O)N1CCC[C@@H]1C(=O)N[C@@H](CCCCN)C(=O)O here?
Answer: 63.1 nM

Question: What does the source list for C=CCN(CC=C)[C@@H](Cc1ccc(O)cc1)C(=O)NCC(=O)NCC(=O)N[C@@H](Cc1ccccc1)C(=O)N[C@@H](CC(C)C)C(=O)N[C@@H](CCCN=C(N)N)C(=O)N[C@@H](CCCN=C(N)N)C(=O)N[C@H](C(=O)N[C@@H](CCCN=C(N)N)C(=O)N1CCCC1C(=O)N[C@@H](CCCCN)C(=O)O)[C@@H](C)CC (stereo in doubt)?
Answer: Ki ratio [2]: kappa/mu/delta; IC50 [3]: 64.6 nM; Ki ratio [4]: kappa/delta/mu; Ki [5]: 21.3 nM; Ratio [6]: 3.03; Ki [7]: 149 nM; IC50 (Cavia porcellus [8]): > 3000 nM; IC50 [9]: 4970 nM; IC50 [10]: 21.3 nM; Ki [11]: 113 nM

Question: Which IC50 [3] does the source give for CC[C@H](C)[C@H](NC(=O)[C@H](CCCN=C(N)N)NC(=O)[C@H](CCCN=C(N)N)NC(=O)[C@H](CC(C)C)NC(=O)[C@H](Cc1ccccc1)NC(=O)CNC(=O)CNC(=O)[C@H](Cc1ccc(O)cc1)N(Cc1ccccc1)Cc1ccccc1)C(=O)N[C@@H](CCCN=C(N)N)C(=O)N1CCCC1C(=O)N[C@@H](CCCCN)C(=O)O (stereo in doubt) [listing 1 of 3 here] here?
Answer: 391 nM

Question: What about the Ki [7] of the same compound?
Answer: 2770 nM

Question: What about the Ki (Mu-type opioid receptor) of the same compound?
Answer: 128 nM

Question: And the IC50 [10]?
Answer: 43.2 nM

Question: And the Ki [12]?
Answer: 3.66 nM

Question: For CC[C@H](C)[C@H](NC(=O)[C@H](CCCN=C(N)N)NC(=O)[C@H](CCCN=C(N)N)NC(=O)[C@H](CC(C)C)NC(=O)[C@H](Cc1ccccc1)NC(=O)CNC(=O)CNC(=O)[C@H](Cc1ccc(O)cc1)N(Cc1ccccc1)Cc1ccccc1)C(=O)N[C@@H](CCCN=C(N)N)C(=O)N1CCCC1C(=O)N[C@@H](CCCCN)C(=O)O (stereo in doubt) [listing 2 of 3 here], which IC50 (Cavia porcellus [8]) is on record?
Answer: 228 nM

Question: Which Kb (Cavia porcellus [1]) does the source give for C=CCN[C@@H](Cc1ccc(O)cc1)C(=O)NCC(=O)NCC(=O)N[C@@H](Cc1ccccc1)C(=O)N[C@@H](CC(C)C)C(=O)N[C@@H](CCCN=C(N)N)C(=O)N[C@@H](CCCN=C(N)N)C(=O)N[C@H](C(=O)N[C@@H](CCCN=C(N)N)C(=O)N1CCCC1C(=O)N[C@@H](CCCCN)C(=O)O)[C@@H](C)CC (stereo in doubt) here?
Answer: 25.1 nM

Question: Which results are given for CC[C@H](C)[C@H](NC(=O)[C@H](CCCN=C(N)N)NC(=O)[C@H](CCCN=C(N)N)NC(=O)[C@H](CC(C)C)NC(=O)[C@H](Cc1ccccc1)NC(=O)CNC(=O)CNC(=O)[C@H](Cc1ccc(O)cc1)N(CC1CC1)CC1CC1)C(=O)N[C@@H](CCCN=C(N)N)C(=O)N1CCCC1C(=O)N[C@@H](CCCCN)C(=O)O (stereo in doubt)?
Answer: IC50 [3]: 29.1 nM; Ki [5]: 2.61 nM; Ratio [6]: 8.79; Ki [7]: 166 nM; Kb (Cavia porcellus [1]): 50.1 nM; IC50 (Cavia porcellus [8]): > 100000 nM; IC50 [9]: 388 nM; Ki (Mu-type opioid receptor): 3.9 nM; Ki ratio [13]: kappa/mu/delta; IC50 [10]: 3.31 nM; Ki [12]: 0.19 nM; Ki ratio [14]: kappa/mu/delta; Ki [11]: 44.4 nM

Question: With CC[C@H](C)[C@H](NC(=O)[C@H](CCCN=C(N)N)NC(=O)[C@H](CCCN=C(N)N)NC(=O)[C@H](CC(C)C)NC(=O)[C@H](Cc1ccccc1)NC(=O)CNC(=O)CNC(=O)[C@H](Cc1ccc(O)cc1)NCC1CC1)C(=O)N[C@@H](CCCN=C(N)N)C(=O)N1CCCC1C(=O)N[C@@H](CCCCN)C(=O)O (stereo in doubt) as the compound, how does the IC50 [3] read?
Answer: 27.1 nM

Question: What about the Ratio [6] of the same compound?
Answer: 66.9

Question: What about the Ki [7] of the same compound?
Answer: 558 nM

Question: What about the Kb (Cavia porcellus [1]) of the same compound?
Answer: 50.1 nM

Question: And the IC50 (Cavia porcellus [8])?
Answer: 2.16 nM

Question: And the Ki ratio [15]?
Answer: kappa/delta/mu

Question: What about the IC50 [10] of the same compound?
Answer: 0.41 nM

Question: For CC[C@H](C)[C@H](NC(=O)[C@H](CCCN=C(N)N)NC(=O)[C@H](CCCN=C(N)N)NC(=O)[C@H](CC(C)C)NC(=O)[C@H](Cc1ccccc1)NC(=O)CNC(=O)CNC(=O)[C@H](Cc1ccc(O)cc1)N(Cc1ccccc1)Cc1ccccc1)C(=O)N[C@@H](CCCN=C(N)N)C(=O)N1CCCC1C(=O)N[C@@H](CCCCN)C(=O)O (stereo in doubt) [listing 3 of 3 here], which Ratio [6] is on record?
Answer: 9.05
